Assay results reported in ChEMBL document CHEMBL4699636, “Novel 2,7-Diazaspiro[4,4]nonane Derivatives to Inhibit Mouse and Human Osteoclast Activities and Prevent Bone Loss in Ovariectomized Mice without Affecting Bone Formation” (J Med Chem, 2020).
pIC50: −log10 of the molar value. Activity calls are given as the source filed them. The rule behind the calls is not given here.

Experiments:
[1] = system: Osteoclast (Homo sapiens); experiment: Toxicity in human peripheral blood cell-derived osteoclasts assessed as reduction in osteoclasts number up to 20 uM incubated for 48 hrs by TRAP-staining based assay
Mus musculus [2] = experiment: Antiosteoporotic activity in C57BL6/J mouse model of OVX-induced bone loss assessed as trabecular bone volume per tissue volume level in tibial metaphysis at 20 mg/kg, ip BID for 4 weeks by microCT analysis (17.49 +/- 2.91 %); type: functional
Mus musculus [3] = experiment: Antiosteoporotic activity in C57BL6/J mouse model of OVX-induced bone loss assessed as trabecular bone volume per tissue volume level in tibial metaphysis at 20 mg/kg, ip QD for 4 weeks by microCT analysis (17.49 +/- 2.91 %); type: functional
[4] = Toxicity in C57BL6/J mouse model of OVX-induced bone loss assessed as effect on bone formation by measuring mineralizing surface per trabecular bone surface level in femoral metaphysis at 20 mg/kg, ip QD for 4 weeks by histomorphometry (27.90 +/ 8.22 %); type: organism-based; settings: in vivo, 672 h
[5] = system: Osteoclast (Homo sapiens); experiment: Inhibition of resorption activity of human peripheral blood cell-derived osteoclasts at 1-20 uM incubated for 48 hrs by Kossa-staining based assay; settings: dose microM 1-20, time 48.0 hrs
[6] = system: Osteoclast (Homo sapiens); experiment: Inhibition of resorption activity of human peripheral blood cell-derived osteoclasts incubated for 48 hrs by Kossa-staining based assay
Mus musculus [7] = experiment: Antiosteoporotic activity in C57BL6/J mouse model of OVX-induced bone loss assessed as trabecular number level in femoral metaphysis at 20 mg/kg, ip QD for 4 weeks by histomorphometry (2.99 +/- 0.80 /mm); type: functional
Summary of the method: (§1)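 OVX mice, 12 weeks old, ip 20 mg/kg q.d. or b.i.d. for 4 weeks in CMC/Tween 80 vehicle. Distal right femur taken day 28. Static trabecular parameters measured on one 4-µm Masson-Goldner trichrome section, ROI 0.75 mm². n=10 per group, 9 in OVX+vehicle.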

[8] = Toxicity in C57BL6/J mouse model of OVX-induced bone loss assessed as effect on bone formation by measuring mineralizing surface per trabecular bone surface level in femoral metaphysis at 20 mg/kg, ip BID for 4 weeks by histomorphometry (27.90 +/ 8.22 %); type: organism-based; settings: in vivo, 672 h
Mus musculus [9] = experiment: Antiosteoporotic activity in C57BL6/J mouse model of OVX-induced bone loss assessed as trabecular bone volume per tissue volume level in femoral metaphysis at 20 mg/kg, ip QD for 4 weeks by histomorphometry (11.67 +/- 2.37%); type: functional
Summary of the method: as §1

[10] = Toxicity in C57BL6/J mouse model of OVX-induced bone loss assessed as effect on bone formation by measuring bone formation rate per trabecular bone surface level in femoral metaphysis at 20 mg/kg, ip BID for 4 weeks by histomorphometry ([…]); type: organism-based; settings: in vivo, 672 h
Mus musculus [11] = experiment: Antiosteoporotic activity in C57BL6/J mouse model of OVX-induced bone loss assessed as trabecular pattern factor level in tibial metaphysis at 20 mg/kg, ip BID for 4 weeks by microCT analysis (17.17 +/- 3.41 […]); type: functional
[12] = Toxicity in C57BL6/J mouse model of OVX-induced bone loss assessed as effect on bone formation by measuring osteoblast surface per trabecular bone surface level in femoral metaphysis at 20 mg/kg, ip QD for 4 weeks by histomorphometry (5.03 +/ 2.92 %); type: organism-based; settings: in vivo, 672 h
Summary of the method: as §1

Mus musculus [13] = experiment: Antiosteoporotic activity in C57BL6/J mouse model of OVX-induced bone loss assessed as degree of anisotropy (range 0-1) level in tibial metaphysis at 20 mg/kg, ip QD for 4 weeks by microCT analysis (0.53 +/- 0.07); type: functional
[14] = Toxicity in C57BL6/J mouse model of OVX-induced bone loss assessed as effect on bone formation by measuring osteocalcin level at 20 mg/kg, ip QD for 4 weeks (1.62 +/ 0.21 m3/um2/y); type: organism-based; settings: in vivo, 672 h
[15] = Toxicity in C57BL6/J mouse model of OVX-induced bone loss assessed as effect on bone formation by measuring osteocalcin level at 20 mg/kg, ip BID for 4 weeks […]; type: organism-based; settings: in vivo, 672 h
Mus musculus [16] = experiment: Antiosteoporotic activity in C57BL6/J mouse model of OVX-induced bone loss assessed as serum CTX-1 level […] at 20 mg/kg, ip QD for 4 weeks (165.38 +/- 54.93 %); type: functional
Mus musculus [17] = experiment: Antiosteoporotic activity in C57BL6/J mouse model of OVX-induced bone loss assessed as structure model index level in tibial metaphysis at 20 mg/kg, ip QD for 4 weeks by microCT analysis (1.92 +/- 0.19); type: functional; settings: dose […]
Mus musculus [18] = experiment: Antiosteoporotic activity in C57BL6/J mouse model of OVX-induced bone loss assessed as cortical thickness level in tibial diaphysis at 20 mg/kg, ip QD for 4 weeks by microCT analysis (179.27 +/- 7.57 um); type: functional
Mus musculus [19] = experiment: Antiosteoporotic activity in C57BL6/J mouse model of OVX-induced bone loss assessed as cortical thickness level in tibial diaphysis at 20 mg/kg, ip BID for 4 weeks by microCT analysis (179.27 +/- 7.57 um); type: functional
[20] = Toxicity in C57BL6/J mouse model of OVX-induced bone loss assessed as effect on bone formation by measuring number of osteoblasts per bone surface level in femoral metaphysis at 20 mg/kg, ip QD for 4 weeks by histomorphometry (4.55 +/ 2.53 /mm); type: organism-based; settings: in vivo, 672 h
Summary of the method: as §1

[21] = Toxicity in C57BL6/J mouse model of OVX-induced bone loss assessed as effect on osteoclast numbers per bone perimeter at 20 mg/kg, IP BID for 4 weeks; type: organism-based; settings: in vivo, 672 h
Summary of the method: as §1

Mus musculus [22] = experiment: Antiosteoporotic activity in C57BL6/J mouse model of OVX-induced bone loss assessed as trabecular thickness level in femoral metaphysis at 20 mg/kg, ip QD for 4 weeks by histomorphometry (39.96 +/- 5.42 um); type: functional
Summary of the method: as §1

Mus musculus [23] = experiment: Antiosteoporotic activity in C57BL6/J mouse model of OVX-induced bone loss assessed as trabecular separation level in femoral metaphysis at 20 mg/kg, ip QD for 4 weeks by histomorphometry (319.80 +/- 106.52 um); type: functional
Summary of the method: as §1

Mus musculus [24] = experiment: Antiosteoporotic activity in C57BL6/J mouse model of OVX-induced bone loss assessed as degree of anisotropy (range 0-1) level in tibial metaphysis at 20 mg/kg, ip BID for 4 weeks by microCT analysis (0.53 +/- 0.07); type: functional
Mus musculus [25] = experiment: Antiosteoporotic activity in C57BL6/J mouse model of OVX-induced bone loss assessed as serum CTX-1 level […] at 20 mg/kg, ip BID for 4 weeks (165.38 +/- 54.93 %); type: functional
Mus musculus [26] = experiment: Antiosteoporotic activity in C57BL6/J mouse model of OVX-induced bone loss assessed as trabecular pattern factor level in tibial metaphysis at 20 mg/kg, ip QD for 4 weeks by microCT analysis (17.17 +/- 3.41 […]); type: functional

## O=S1(=O)N(c2ccccc2)C[C@H](O)[C@]12CCN(Cc1ccc(Cl)cc1)C2 (racemic)
[1]
  Activity: Non-Toxic
Mus musculus [2]
  Activity: 25.3%
Mus musculus [3]
  Activity: 19.48%
[4]
  Activity: 27.7%
[5]
  inhibition: Active
[6]
  pIC50: 5.46
Mus musculus [7]
  Activity: 2.83 /millimeter
[8]
  Activity: 26.07%
Mus musculus [9]
  Activity: 12.02%
[10]
  Activity: 157.59 um3/um2/yr
Mus musculus [11]
  Activity: 6.51 1/mm
[12]
  Activity: 3.57%
Mus musculus [13]
  Activity_index: 0.5
[14]
  Activity: 96.8%
[15]
  Activity: 109.97%
Mus musculus [16]
  Activity: 153.3%
Mus musculus [17]
  Activity_index: 1.88
Mus musculus [18]
  Activity: 187.72 um
Mus musculus [19]
  Activity: 193.5 um
[20]
  Activity: 2.96 /millimeter
[21]
  Activity: Non-Toxic
Mus musculus [22]
  Activity: 41.8 µm
Mus musculus [23]
  Activity: 318.42 um
Mus musculus [24]
  Activity_index: 0.45
Mus musculus [25]
  Activity: 112.71%
Mus musculus [26]
  Activity: 13.7 1/mm
